Measured values from different studies.
Each line is one published result; the experiments were not run side by side.
BMX: Cytoplasmic tyrosine-protein kinase BMX (BMX, Homo sapiens, UniProt P51813)
SIGMAR1: Sigma non-opioid intracellular receptor 1 (SIGMAR1, Homo sapiens, UniProt Q99720)
SLC18A3: Vesicular acetylcholine transporter (SLC18A3, Homo sapiens, UniProt Q16572)
OPRK1: Kappa-type opioid receptor (OPRK1, Homo sapiens, UniProt P41145)
HTR2A: 5-hydroxytryptamine receptor 2A (HTR2A, Homo sapiens, UniProt P28223)

The Ki of `Cn1cc(-c2cccc(N3CCc4c(sc5c4CC(C)(C)C5)C3=O)c2CO)cc(Nc2ccncn2)c1=O` is reported as > 3330 nM (BMX; enzyme activity; inhibitor; FRET).
The Ki of `CN(CCCN1c2ccccc2CCc2ccccc21)CC(=O)c1ccc(Cl)cc1` is reported as 7090 nM (SIGMAR1; ligand displacement; radioligand).
`N[C@@H](C[C@]1(C(=O)O)C[C@H]2OC[C@@H](O)[C@@H](O)[C@H]2O1)C(=O)O` gave a Ki of 895 nM (Glutamate receptor ionotropic, kainate 2 (Grik2, Rattus norvegicus, UniProt P42260, Y443F); ligand displacement; radioligand).
`O=C(CN1CCC(CN2Cc3ccccc3C2=O)CC1)c1ccc(F)cc1` has a Ki of 1740 nM (SIGMAR1; ligand displacement; radioligand).
`CCOC(=O)C(CC)(CCCSC)NC(=O)c1ccc(C2CC2)c(Cc2ccc(F)cc2)n1` (stereo not shown) has a Ki of 8.5 nM (Cannabinoid receptor 1 (CNR1, Homo sapiens, UniProt P21554); ligand displacement; radioligand; cell membranes).
For `O=C(c1ccc(F)cc1)C1CCN(C2Cc3c(cccc3OCCF)CC2O)CC1` (single isomer, unassigned; (-)), the Ki was 6.98 nM (SLC18A3; ligand displacement; radioligand).
The Ki of `Cc1cc(O)cc(C)c1C[C@H](N)C(=O)N1CCc2ccc(Cc3cccc(N)c3)cc2C1` is reported as 28 nM (OPRK1; ligand displacement; radioligand; cell membranes).
`Fc1ccc2c(C3CCCNC3)noc2c1` (racemic) has a Ki of 284 nM (HTR2A; ligand displacement; radioligand; cell membranes).
`CCCN1CCC[C@@H]2Cc3n[nH]cc3C[C@H]21` has a Ki of > 1000 nM (SLC18A3; ligand displacement; radioligand).
`CN(C)CCCC1(c2ccc(F)cc2)OCc2cc(C#N)ccc21` (stereo not shown) gave a Ki of 182 nM (SIGMAR1; ligand displacement; radioligand).
`Cc1nc2n(c(=O)c1CCN(C)CCc1c[nH]c3ccccc13)CCCC2` has a Ki of 237 nM (HTR2A; ligand displacement; radioligand; cell membranes).
`[C-]#[O+]` has a Ki of 5400 nM (cooS2 (Carboxydothermus hydrogenoformans, UniProt Q9F8A8); enzyme activity; inhibitor).
The Ki of `CN1CCN(CCc2ccc(Cl)c(Cl)c2)CC1` is reported as 9.48 nM (SIGMAR1; ligand displacement; radioligand).
For `CCCC[C@@H](NC(=O)[C@@H](N)Cc1c(C)cc(O)cc1C)C(=O)NCC(=O)N[C@@H](Cc1ccc(F)cc1)C(=O)N(C)CCC[C@@]1(c2ccc(F)cc2)OCc2cc(C#N)ccc21`, the Ki was 3 nM (OPRK1; cell-free assay).
`Cc1cccc(Cc2ccc3c(c2)CN(C(=O)[C@@H](N)Cc2c(C)cc(O)cc2C)CC3)c1` has a Ki of 2.7 nM (OPRK1; ligand displacement; radioligand; cell membranes).
`COc1cc2c(cc1OC)CN(CCc1ccc(NC(=O)c3cccc4c(=O)c5cccc(OC)c5[nH]c34)cc1)CC2` gave a Ki of > 10000 nM (SIGMAR1; ligand displacement; radioligand).
The Ki of `CNC(=O)[C@H]1[Se][C@@H](n2cnc3c(NCc4cccc(Cl)c4)nc(Cl)nc32)[C@H](O)[C@@H]1O` is reported as ~200 nM (Adenosine receptor A2a (ADORA2A, Homo sapiens, UniProt P29274); ligand displacement; radioligand; cell membranes).
The Ki of `OCCOCCN1CCN(C(c2ccccc2)c2ccc(Cl)cc2)CC1` (stereo not shown) is reported as 437 nM (SIGMAR1; ligand displacement; radioligand).
The Ki of `Cn1cc(-c2cc(F)cc(N3CCn4c(cc5c4CCCC5)C3=O)c2CO)cc(Nc2ccc(N3CCN(C4COC4)CC3)cn2)c1=O` is reported as 83.2 nM (BMX; enzyme activity; inhibitor; FRET).
